Results taken from ChEMBL document CHEMBL1687902, “Discovery of potent inhibitors of soluble epoxide hydrolase by combinatorial library design and structure-based virtual screening” (J Med Chem, 2011).

Tests used:
[1] = Inhibition of chimeric mouse-human sEH assessed as 6,8-difluoro-4-methylumbelliferyl trans-2,3-epoxy-3-phenylpropylcarbonate hydrolysis preincubated for 10 mins before addition of substrate by fluorometric assay
[2] = system: soluble epoxide hydrolase (Chlorocebus aethiops); assay: Inhibition of native sEH in african green monkey COS7 cells assessed as 11,12-epoxyeicosatrienoic acid hydrolysis preincubated for 1 hr before substrate addition measured after 2 hrs by LC/MS/MS; conditions: cos-7
[3] = Metabolic stability in human liver microsomes assessed as compound remaining after 30 mins; assay type: ADME, Microsome; conditions: read-out: Stability
Method in brief: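 Pooled human liver microsomes, compound at 1 μM in 100 mM phosphate buffer pH 7.4. NADP+ regenerating system (1 mM NADP+, 5 mM isocitric acid, 1 U/mL isocitric dehydrogenase) with 1 mM MgCl2. Read-out is percent parent remaining after 30 min incubation.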

Row | SMILES | IC50 [1] | IC50 [2] | remaining at 0.5 h [3]
1 | CC(=O)c1ccc(N2CCC(CC(=O)Nc3nc4c(C)cccc4o3)CC2)cc1 | 109 nM |  | 
2 | CC(C)(C)OC(=O)N1CCC(CC(=O)Nc2nc3ccccc3o2)CC1 | 94.3 nM | 10.3 nM | 83%
3 | CC(C)(C)OC(=O)N1CCC(CC(=O)Nc2nc3cc(Cl)ccc3o2)CC1 | 6.92 nM | 1.54 nM | 43%
4 | Cc1ccc2oc(NC(=O)CC3CCN(C(=O)OC(C)(C)C)CC3)nc2c1 | 11.4 nM | 0.486 nM | 6%
5 | Cc1cc(C)c2oc(NC(=O)CC3CCN(C(=O)OC(C)(C)C)CC3)nc2c1 | 73 nM | 4.38 nM | 22%
6 | Cc1cccc2oc(NC(=O)CC3CCN(C(=O)OC(C)(C)C)CC3)nc12 | 272 nM |  | 
7 | Cc1ccc2nc(NC(=O)CC3CCN(C(=O)OC(C)(C)C)CC3)oc2c1 | 202 nM |  | 
8 | CC(=O)c1ccc(N2CCC(CC(=O)Nc3nc4ccccc4o3)CC2)cc1 | 19.4 nM | 22 nM | 62%
9 | CC(=O)c1ccc(N2CCC(CC(=O)Nc3nc4cc(Cl)ccc4o3)CC2)cc1 | 3.58 nM | 4.68 nM | 45%
10 | CC(=O)c1ccc(N2CCC(CC(=O)Nc3nc4cc(C)ccc4o3)CC2)cc1 | 3.61 nM | 5.76 nM | 53%
11 | CC(=O)c1ccc(N2CCC(CC(=O)Nc3nc4cc(C)cc(C)c4o3)CC2)cc1 | 46.5 nM | 1.42 nM | 22%
12 | CC(=O)c1ccc(N2CCC(CC(=O)Nc3nc4ccc(C)cc4o3)CC2)cc1 | 184 nM |  | 
